Experimental data: ChEMBL document CHEMBL1144816, “Potential anticancer activity of naturally occurring and semisynthetic derivatives of aculeatins A and B from Amomum aculeatum” (2008)
Calls of active or inactive are those of the source. The rule behind the calls is not given here.

Legend:
Lu1 [1] = experiment: Cytotoxicity against human Lu1 cells; assay type: functional; conditions: read-out: ED50 (the source's name)
LNCaP [2] = experiment: Cytotoxicity against human LNCaP cells; assay type: functional; conditions: read-out: ED50 (the source's name)
MCF7 [3] = experiment: Cytotoxicity against human MCF7 cells; assay type: functional; conditions: read-out: ED50 (the source's name)
P388 = experiment: Antitumor activity against mouse P388 lymphocytic leukemia model at 15 mg/kg, ip relative to control; assay type: functional; conditions: route intraperitoneal
Summary of the method: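 Murine P388 lymphocytic leukemia in vivo. Compound given by intraperitoneal injection at 15 mg/kg/injection. Activity expressed as T/C (%) relative to control.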

[4] = Antitumor activity against human A2780S cells xenografted in mouse at 3 mg/kg relative to control; assay type: functional, A2780
Summary of the method: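 Mice bearing human A2780S ovarian carcinoma xenografts; dosed at 3 mg/kg/injection; activity read out as log cell kill versus control; run per a previously published protocol.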

MCF7 [5] = experiment: Inhibition of human MCF7 cells propagated in hollow fibers via intraperitoneal site of immunodeficient mouse at 6.25 to 50 mg/kg after 3 to 6 days; assay type: functional; conditions: dose mg/kg 6.25-50
Summary of the method: (§1)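 Lu1, LNCaP or MCF-7 cells in hollow fibers implanted subcutaneously or intraperitoneally in immunodeficient mice. Dosing was once daily by intraperitoneal injection at 6.25, 12.5, 25 or 50 mg/kg on days 3–6 after implantation. Growth inhibition was measured against vehicle-treated animals.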

Lu1 [6] = experiment: Inhibition of human Lu1 cells propagated in hollow fibers via intraperitoneal site of immunodeficient mouse at 6.25 to 50 mg/kg after 3 to 6 days; assay type: functional, organism-based; summary of the method: as §1
LNCaP [7] = experiment: Inhibition of human LNCaP cells propagated in hollow fibers via intraperitoneal site of immunodeficient mouse at 6.25 to 50 mg/kg after 3 to 6 days; assay type: functional, organism-based; summary of the method: as §1
MCF7 [8] = experiment: Inhibition of human MCF7 cells propagated in hollow fibers via subcutaneous site of immunodeficient mouse at 6.25 to 50 mg/kg after 3 to 6 days; assay type: functional, organism-based; summary of the method: as §1
Lu1 [9] = experiment: Inhibition of human Lu1 cells propagated in hollow fibers via subcutaneous site of immunodeficient mouse at 6.25 to 50 mg/kg after 3 to 6 days; assay type: functional, organism-based; summary of the method: as §1
LNCaP [10] = experiment: Inhibition of human LNCaP cells propagated in hollow fibers via subcutaneous site of immunodeficient mouse at 6.25 to 50 mg/kg after 3 to 6 days; assay type: functional, organism-based; summary of the method: as §1

| Compound | EC50 (Lu1 [1]; Homo sapiens, Lu1) | EC50 (LNCaP [2]; Homo sapiens, LNCaP) | EC50 (MCF7 [3]; Homo sapiens, MCF7) | also measured |
| --- | --- | --- | --- | --- |
| CCCCCCCCCCCCC[C@@H]1C[C@@H](OC(C)=O)C[C@]2(CCC3(C=CC(=O)C=C3)O2)O1 | 2600 nM | 1100 nM | 1500 nM |  |
| CCCCCCCCCCCCC[C@@H]1C[C@@H](OC(=O)c2cc(F)c(Cl)nc2Cl)C[C@]2(CCC3(C=CC(=O)C=C3)O2)O1 | 22200 nM | 17900 nM | 14600 nM |  |
| CCCCCCCCCCCCCCC[C@@H](O)CC1(OC)CCC2(C=CC(=O)C=C2)O1 (stereo in doubt; 6) |  |  |  | EC50 (Lu1 [1]): 900 nM; EC50 (LNCaP [2]): 700 nM; EC50 (MCF7 [3]): 900 nM |
| CCCCCCCCCCCCC[C@@H]1C[C@@H](OC(=O)c2c(Cl)c(Cl)c(Cl)c(Cl)c2C(=O)O)C[C@]2(CCC3(C=CC(=O)C=C3)O2)O1 | 12800 nM | 5800 nM | 4800 nM |  |
| CCCCCCCCCCCCC[C@@H]1C[C@@H](O)C[C@@]2(CCC3(C=CC(=O)C=C3)O2)O1 [ACULEATINS B] | 3100 nM | 1200 nM | 1900 nM |  |
| CCCCCCCCCCCCC[C@@H]1C[C@@H](O)C[C@@]2(CC[C@]3(C=CC(=O)C[C@@H]3O)O2)O1 (relative stereo) [ACULEATOL E] | 1800 nM | 4400 nM | 3900 nM |  |
| CCCCCCCCCCCCC[C@@H]1C[C@@H](OC(C)=O)C[C@@]2(CCC3(C=CC(=O)C=C3)O2)O1 | 5700 nM | 2200 nM | 3500 nM |  |
| CCCCCCCCCCC[C@@H]1C[C@H](O)C[C@@]2(CCC3(C=CC(=O)C=C3)O2)O1 (relative stereo) [ACULEATIN E] | 1800 nM | 1800 nM | 500 nM |  |
| CCCCCCCCCCCCC[C@@H]1C[C@@H](OC(=O)[C@@]23CC[C@@](C)(C(=O)O2)C3(C)C)C[C@]2(CCC3(C=CC(=O)C=C3)O2)O1 | 4000 nM | 3000 nM | 3200 nM |  |
| CCCCCCCCCCCCC[C@@H]1CC(=O)C[C@]2(CCC3(C=CC(=O)C=C3)O2)O1 | 30500 nM | 22100 nM | 7500 nM |  |
| CCCCCCCCCCCCC[C@@H]1C[C@@H](OC(=O)COCC(=O)O)C[C@]2(CCC3(C=CC(=O)C=C3)O2)O1 | 3400 nM | 1900 nM | 1300 nM |  |
| CCCCCCCCCCCCCCC[C@@H](O)CC1(OC)CCC2(C=CC(=O)C=C2)O1 (stereo in doubt; 7) | 500 nM | 900 nM | 700 nM |  |
| CCCCCCCCCCC[C@@H]1C[C@@H](O)C[C@]2(CCC3(C=CC(=O)C=C3)O2)O1 (relative stereo) [ACULEATIN F] | 1000 nM | 700 nM | 500 nM |  |
| CCCCCCCCCCCCC[C@@H]1C[C@@H](OC(=O)c2ccc(Br)cc2)C[C@]2(CCC3(C=CC(=O)C=C3)O2)O1 | 1300 nM | 800 nM | 700 nM |  |
| CCCCCCCCCCCCC[C@@H]1C[C@@H](O)C[C@]2(CCC3(C=CC(=O)C=C3)O2)O1 [ACULEATIN A] | 1000 nM | 500 nM | 200 nM | T/C (P388): 122%; LCK [4]: 0.4; Inhibition (MCF7 [5]): 10%; Activity (Lu1 [6]): inactive; Activity (LNCaP [7]): inactive; Activity (MCF7 [8]): inactive; Activity (Lu1 [9]): inactive; Activity (LNCaP [10]): inactive |
| CCCCCCCCCCCCC[C@@H]1C[C@@H](OC(=O)c2c(Br)c(Br)c(Br)c(Br)c2C(=O)O)C[C@]2(CCC3(C=CC(=O)C=C3)O2)O1 | 10300 nM | 5100 nM | 4700 nM |  |
